Screens: PubChem BioAssay, several laboratories
NR2E3 ag-1 = activates human NR2E3 receptor; CHO-S Gal4-NCOR/VP16-NR2E3 two-hybrid, luciferase; inhibition of corepressor binding, % at 3.98 µM; actives 0.35% (n = 360,000); AID 602229;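 active = inhibition above the mean of all tested compounds plus 3 SD, cut at about 70% in these data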;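 note: 0% = DMSO with NR2E3 transfected cells and 100% = cells lacking NR2E3 construct; higher means lower luciferase signal from less NR2E3 corepressor binding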
Target sequence (Q9Y5X4 whole entry, looked up, the tested form may be a part): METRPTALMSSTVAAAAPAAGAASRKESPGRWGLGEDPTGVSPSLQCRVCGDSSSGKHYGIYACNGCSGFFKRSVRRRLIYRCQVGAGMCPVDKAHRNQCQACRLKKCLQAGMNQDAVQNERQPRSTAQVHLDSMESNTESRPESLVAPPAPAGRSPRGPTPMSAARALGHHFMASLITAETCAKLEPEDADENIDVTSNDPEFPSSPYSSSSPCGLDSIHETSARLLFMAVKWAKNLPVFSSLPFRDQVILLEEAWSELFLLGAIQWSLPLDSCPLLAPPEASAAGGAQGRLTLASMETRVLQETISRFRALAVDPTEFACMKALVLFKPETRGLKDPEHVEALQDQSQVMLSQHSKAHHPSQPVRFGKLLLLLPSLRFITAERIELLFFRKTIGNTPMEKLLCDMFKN
PG9 binder = PG9 antibody binding by small molecule. AID 624416. actives 0.43% (n = 360,000). inhibition, % at 6.7 µM. TR-FRET gp120-PG9 antibody binding; in the data active = inhibition above about 8.5%
NR2E3 ag-2 = activates human photoreceptor nuclear receptor NR2E3. Q9Y5X4. GST-NR2E3/biotin-RetCOR TR-FRET, 1536-well. inhibition of corepressor binding, % at 4.78 µM. actives 0.12% (n = 320,000);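 active = percent inhibition above the cutoff of mean plus 3 SD of all tested compounds, set per screening campaign, cut at about 20% in these data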;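 note: 0% = DMSO wells and 100% = biotin wells as full block of FRET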
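system = GST-tagged NR2E3 plus biotinylated RetCOR corepressor | input = 1.35 nM GST-NR2E3 | also added = 7 nM biotin-RetCOR | schedule = 5 h incubation at 4 °C | measured by = TR-FRET with europium anti-GST and streptavidin-D2, 340 nm excitation | read-out = percent loss of FRET ratio relative to control wells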
NR1D1 modulator = modulators of human Rev-erb alpha DNA binding. activity, % at 10 µM. actives 0.79% (n = 370,000). Rev-erbα–FITC-DNA binding, fluorescence polarization, 90 min. P20393;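 active = activity above about 14%, limit read from the data; passing the limit was not always enough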;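 note: 0% = DMSO wells with 35 nM protein and 100% = DMSO wells with 750 nM protein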
GalR3 antagonist = human GalR3 antagonism; O60755; HEK293 GalR3-CNG cAMP membrane potential fluorescence; galR3 body fused to GalR1 C-terminus; inhibition, % at 3 µM; actives 0.44% (n = 360,000); AID 651719;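 active = inhibition above the screen-wide average plus 3 SD, cut at about 13% in these data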;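 note: forskolin and galanin both at EC90 stimulate the cells; cAMP rise reported by CNG channel membrane potential dye signal; 0% = forskolin plus galanin with DMSO and 100% = forskolin alone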
Target sequence (O60755 1-299 limits assumed): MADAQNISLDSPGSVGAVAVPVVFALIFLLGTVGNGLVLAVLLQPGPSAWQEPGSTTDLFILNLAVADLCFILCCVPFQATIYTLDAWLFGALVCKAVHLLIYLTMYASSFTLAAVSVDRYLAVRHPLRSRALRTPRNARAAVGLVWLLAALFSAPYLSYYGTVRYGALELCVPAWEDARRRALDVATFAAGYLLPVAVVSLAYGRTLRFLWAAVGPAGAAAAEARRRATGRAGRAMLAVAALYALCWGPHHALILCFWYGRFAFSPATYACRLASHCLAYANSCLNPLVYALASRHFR
GalR3 conf = GalR3 (human) antagonism, confirmation | shares compounds with GalR3 antagonist | HEK293 GalR3 CNG cAMP biosensor, membrane potential fluorescence; galR3 fused to GalR1 carboxy tail; challenged with forskolin and galanin at EC90 | inhibition, % at 3 µM | actives 59% (n = 1,600) | AID 652245;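 active = inhibition above the primary screen's cutoff, the mean inhibition of all screened compounds plus 3 SD, cut at about 13% in these data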;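 note: 0% = forskolin plus galanin and 100% = forskolin alone with DMSO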
CNG parental = counter-screen for GalR3 antagonists: nonspecific agonists in parental HEK-CNG cells. HEK293-CNG parental cells, cAMP membrane potential fluorescence; normalised: DMSO wells 0%, forskolin wells 100%. actives 10% (n = 1,600). AID 652268. activation, % at 3 µM. shares compounds with GalR3 antagonist; in the data active = activation above about 1.3%
Starred values were filed as active, the others as inactive; . = no result shown; ! = not active in a repeat. Shown are actives, neighbours in structure and some others; about 1.8% of the full set was active somewhere.

SMILES | NR2E3 ag-1 | PG9 binder | NR2E3 ag-2 | NR1D1 modulator | GalR3 antagonist | GalR3 conf | CNG parental
COc1ccc(CC(=O)N2CCN(c3ccc(C4=NNC(=O)CC4C)cc3)CC2)cc1 (stereo unspecified) | 7 | 1 | -4 | -3 | 76* | 87* | 0
O=C(CCN1C(=O)COc2ccccc21)NCc1cccnc1 | -7 | -1 | 0 | 2 | -5 | . | .
COc1ccc2oc(=O)c(-c3nnc(N)s3)cc2c1 | -33 | -3 | 3 | 0 | -4 | . | .
O=C(NCCN1C(=O)S/C(=C\c2ccc(OC(F)F)cc2)C1=O)c1cnccn1 | -15 | -2 | 0 | -3 | 15* | 6 | 1
COc1ccc2[nH]c(=O)c(CNc3ccc(C)cc3C)cc2c1 | -19 | 2 | -2 | -3 | 14* | 5 | 0
OCCC#Cc1ccc(CN2CCN(C3CCCCC3)C(CCO)C2)cc1 (stereo unspecified) | 6 | -3 | 2 | -4 | 13* | 0 | 0
Cc1ccc(-n2c(SCC(=O)Nc3ccc(S(=O)(=O)Nc4cc(C)nc(C)n4)cc3)nnc2-c2ccncc2)cc1 | . | . | . | -2 | . | . | .
COCCNC(=O)/C(C#N)=C/c1c(N2CC(C)OC(C)C2)nc2ccccn2c1=O (stereo unspecified) | -2 | -2 | 2 | 6 | 25* | -1 | 0
CCCCCCCCN1CCS(=O)(=O)N(Cc2ccc(Cl)cc2)C(C(=O)OC)C1 (stereo unspecified) | . | . | . | 1 | . | . | .
Cc1oc(-c2ccccc2)cc1C(=O)Nc1cccc(/C=C/C(=O)O)c1 | -32 | -2 | . | 4 | 75* | 111* | 0
CC(=O)Nc1ccc(S(=O)(=O)NCC(=O)OCC(=O)N2CCc3ccccc32)cc1 | 18 | -1 | 2 | -3 | 13* | 0 | 0
Cc1occc1C(=O)Nc1nnc(C(F)(F)F)s1 | -31 | 6 | 5 | -3 | -4 | . | .
Cc1ccc(Nc2c(-c3ccc(N4CCOCC4)cc3)nc3cnccn23)cc1 | -1 | 3 | 1 | 2 | 16* | 6 | 0
COCCCN1C(=O)c2ccc(C(=O)OCC(=O)N(C)c3ccccc3)cc2C1=O | -17 | 2 | 3 | 1 | . | -1 | 0
O=C(O)[C@@H](S)[C@@H](S)C(=O)O | . | . | . | -2 | . | . | .
COc1cccc(NC(=O)c2ccc(CN3CCc4ccccc4C3)cc2)c1 | -18 | 1 | 4 | 4 | 46* | 102* | 0
COc1ccc(N2C(=O)c3ccccc3NC2c2ccc(OC)c(Cn3cc([N+](=O)[O-])cn3)c2)cc1 (stereo unspecified) | -127 | -1 | 0 | -5 | 59* | 24* | 0
CC(C)(C)OC(=O)N1CCC(N[C@@H](Cc2c[nH]c3ccccc23)C(=O)NCCc2c[nH]c3ccccc23)(C(=O)NC2CCCCC2)CC1 | . | . | . | -1 | . | . | .
Cc1ccccc1N=Nc1ccc(O)c2ncccc12 | 6 | -3 | 0 | 7 | -5 | . | .
COc1ccc(CN2C/C(=C/C3=CCCCC3)N(C(=O)OCc3ccccc3)C2=N)c(OC)c1 | . | . | . | 2 | . | . | .
O=C(NC(Nc1ncc(S(=O)(=O)c2ccc([N+](=O)[O-])cc2)s1)(C(F)(F)F)C(F)(F)F)c1ccc(Cl)cc1 | 46 | -1 | -3 | -4 | 73* | 41* | 0
O=C1NCC(COc2cccc3ccccc23)O1 (stereo unspecified) | -9 | -2 | 3 | 1 | 19* | 7 | 0
CCS(=O)c1ccccc1C(=O)OCC(=O)Nc1cccc(S(=O)(=O)N2CCCCC2)c1 (stereo unspecified) | -3 | -2 | -1 | -1 | 92* | 96* | 0
CN(C)S(=O)(=O)c1ccc(Cl)c(C(=O)Nc2ccccc2[N+](=O)[O-])c1 | -6 | 0 | 1 | 0 | 0 | . | .
CC1(C)CC2CC(C)(CN2S(=O)(=O)c2ccc(C(=O)Nc3cccc(S(=O)(=O)N4CCOCC4)c3)cc2)C1 (stereo unspecified) | 3 | -1 | -1 | 1 | 87* | 115* | -2
SMILES | NR2E3 ag-1 | PG9 binder | NR2E3 ag-2 | NR1D1 modulator | GalR3 antagonist | GalR3 conf | CNG parental
COC(=O)[C@]12C[C@H](CC(=O)N3CCC(c4ccccc4)CC3)C(=O)N(Cc3ccco3)C1=C[C@H](C(C)C)O[C@@H]2C1CC1 | . | . | . | 7 | . | . | .
Cc1cc(O)ccc1C1(c2ccc(O)cc2C)OC(=O)c2ccccc21 | -3 | 0 | 2 | 5 | -3 | . | .
COc1cc(C(=O)NC2CCN(C)CC2)ccc1Nc1ncc2c(n1)N(C1CCCCC1)CCC(=O)N2C | -2 | 2 | . | -2 | 19* | 13* | 0
CCCc1cc(=O)oc2cc(C)cc(OCc3nn[nH]n3)c12 | 6 | 0 | 3 | 0 | 2 | . | .
O=C(COn1nnc2ccc(C(F)(F)F)cc21)Nc1c(Cl)cccc1Cl | 11 | -3 | 1 | 2 | 15* | 6 | 0
COc1ccc(NC(=O)C(=S)N2CCCC2)cc1 | -38 | 1 | -2 | -8 | 16* | 1 | 0
Cc1c(C)c2c(OCC(=O)NCc3ccccn3)cc3c(c2oc1=O)CCC(C)(C)O3 | -14 | 1 | 9 | -9 | -7 | . | .
CCOc1ccc(Br)cc1S(=O)(=O)N1CCC(C(N)=O)CC1 | 0 | -1 | 1 | 1 | 18* | -2 | 0
Cc1cc(=S)c2cccc(C)c2[nH]1 | . | 7 | 12 | -3 | 21* | 30* | 0
CN(Cc1ccccc1)C1=CC(=[N+]2CCCC2)CC(C)(C)C1 | -11 | -2 | 0 | 7 | 59* | 65* | 2.3*
O=C(/C=C/c1ccccc1)NC(NC(=S)Nc1cccc(O)c1)C(Cl)(Cl)Cl (stereo unspecified) | -6 | 0 | -5 | 1 | 18* | 17* | -1
O=C(NC1CCSc2ccccc21)c1ccc(F)cc1 (stereo unspecified) | -1 | 1 | 3 | -1 | 4 | . | .
O=C1C=C(c2c(O)ccc3ccccc23)c2ccccc2C1=O | 22 | 2 | . | 8 | 23* | 82* | -5
N#Cc1ccc(/C=C2\CC3(OC(=O)c4ccccc4)CCCN2C3)cc1 (stereo unspecified) | . | . | . | 3 | . | . | .
COc1ccc2c(c1O)Cc1ccccc1C2=O | -3 | . | -4 | . | . | . | .
Cc1cc(C)cc(N(CC(=O)NC2CCC(C)CC2)S(=O)(=O)c2ccc(C)c(C)c2)c1 (stereo unspecified) | . | . | . | -3 | . | . | .
CC[C@@H](C(=O)[C@@H](C)[C@@H](O)[C@H](C)[C@@H]1O[C@@H]([C@@H](CC)C(=O)O)CC[C@@H]1C)[C@H]1OC2(C=C[C@@H](O)[C@]3(CC[C@@](C)([C@H]4CC[C@](O)(CC)[C@H](C)O4)O3)O2)[C@H](C)C[C@@H]1C (stereo partly specified) | . | . | . | 3 | . | . | .
Nc1[nH]c(C(=O)c2ccc(Br)cc2)c(-c2ccc(Br)cc2)c1C(=O)N1CCCCC1 | . | . | . | 6 | . | . | .
Cc1nnc(NC(=O)C(C)Sc2nnc(CCNC(=O)c3ccccc3F)n2C)s1 (stereo unspecified) | -25 | -1 | 2 | 2 | 13* | 5 | 0
Cc1ccc(NC(=O)COC(=O)c2ccc([N+](=O)[O-])s2)c(C)c1 | 12 | -7 | 0 | -3 | -2 | . | .
C=CCN(C)CC#CCCCCl | . | . | . | 4 | . | . | .
